Columns and labels:
[1] = biological target: T1, Human immunodeficiency virus type 1 integrase (Human immunodeficiency virus 1, UniProt Q7ZJM1); test: Inhibition of HIV1 integrase strand transfer activity
Method in brief: (§1)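 Hits from the electrochemiluminescent screen were confirmed in a gel-based assay with Mg2+. IC50 values were determined separately for 3'-processing and strand transfer.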

[2] = biological target: T1, Human immunodeficiency virus type 1 integrase; test: Inhibition of HIV1 integrase 3' processing activity; method in brief: as §1
[3] = biological target: T1, Human immunodeficiency virus type 1 integrase; test: Inhibition of HIV1 integrase by BioVeris assay
Method in brief: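 Electrochemiluminescent high-throughput screen measuring HIV-1 integrase strand transfer in the presence of Mg2+, with ruthenium-labelled reagents.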

T1 sequence (Q7ZJM1 whole entry): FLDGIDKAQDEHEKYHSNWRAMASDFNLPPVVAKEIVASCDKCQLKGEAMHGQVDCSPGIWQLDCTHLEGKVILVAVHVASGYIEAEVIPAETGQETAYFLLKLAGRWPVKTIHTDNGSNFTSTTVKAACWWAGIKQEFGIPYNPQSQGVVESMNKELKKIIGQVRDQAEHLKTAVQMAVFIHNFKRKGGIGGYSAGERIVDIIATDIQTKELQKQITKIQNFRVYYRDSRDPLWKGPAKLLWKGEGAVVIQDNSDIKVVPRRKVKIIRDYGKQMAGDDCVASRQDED

IC50 [1] [µM] | IC50 [2] [µM] | IC50 [3] [µM] | SMILES
> 333 | > 333 | 37 | O=C(O)CCC(=O)Nc1ccccc1-c1ccccc1NC(=O)CCC(=O)O
114 | 204 | 292 | C=C(NNC(=O)Cc1ccc(O)cc1)c1ccc(NC(=O)CCC(=O)O)cc1
70 | 120 | 141 | C=C(NNC(=O)c1c[nH]c2ccccc12)c1cccc(NC(=O)CCCC(=O)O)c1
– | 295 | 670 | CC(C)n1nc(C(=O)NN/C(=C/CC(=O)O)c2ccc(Br)cc2)c2ccccc2c1=O
57 | 87 | 121 | Cc1n[nH]c(O)c1C(c1ccc(-c2ccc(Cl)c(C(=O)O)c2)o1)c1c(O)n[nH]c1C
120 | 155 | 780 | O=C(O)COc1ccccc1/C=N/NC(=O)CSc1nc2ccccc2[nH]1
> 333 | > 333 | 182 | C=C(NNC(=O)C(C)Oc1ccccc1Cl)c1cccc(NC(=O)C2CCCCC2C(=O)O)c1 (stereo unspecified)
49 | 65 | 113 | C=C(NNC(=O)C1CC1c1ccccc1)c1cccc(NC(=O)C2CCCCC2C(=O)O)c1 (stereo unspecified)
54 | 121 | 580 | Cc1[nH]nc(O)c1CC(=O)N/N=C/c1ccccc1OCC(=O)O

Reference: ChEMBL document CHEMBL1149704, “Virtual screening application of a model of full-length HIV-1 integrase complexed with viral DNA” (Bioorg Med Chem Lett, 2007)
